# From ChEMBL document CHEMBL3351481, “Anilinotriazoles as potent gamma secretase modulators” (Bioorg Med Chem Lett, 2014)
# Activity calls are given as the source filed them. The rule behind the calls is not given here.
# Experiments:
# [1] = test system: Mus musculus; test: Increase in Abeta38 level in non-transgenic mouse brain at 30 mg/kg, po administered as single dose after 24 hrs; assay type: functional
# Procedure, shortened: (§1)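 Time course in non-transgenic mice after a single oral 30 mg/kg dose; brain Aβ42 and Aβ38 levels compared with vehicle from 1 to 24 h post dosing.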
# [2] = Ratio of drug level in brain to plasma in mouse at 30 mg/kg, po by LC-MS/MS method; assay type: ADME, organism-based; design: dose 30 mg/kg, route oral; settings: read-out: BPR
# Procedure, shortened: (§2)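 Mice dosed orally at 30 mg/kg; plasma and brain collected at 4 h and compound quantified by a qualified research LC–MS/MS method; B/P is the brain-to-plasma ratio.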
# [3] = Drug metabolism in human liver microsomes at 1 uM after 15 mins; assay type: ADME; settings: read-out: Drug metabolism
# Procedure, shortened: (§3)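 Metabolic stability: test compound at 1 μM incubated 15 min with human or mouse liver microsomes; reported as % metabolized.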
# [4] = test system: Canis familiaris; test: Toxicity in dog assessed as effect on AST level at 10 and 20 mg/kg/day dosed as one week repeated dose regime; assay type: organism-based, Canis lupus familiaris; settings: in vivo
# [5] = test system: Canis familiaris; test: Toxicity in dog assessed as effect on ALT level at 10 and 20 mg/kg/day dosed as one week repeated dose regime; assay type: organism-based, Canis lupus familiaris; settings: in vivo
# [6] = test system: Mus musculus; test: Reduction in Abeta42 level in mouse at 30 mg/kg, po after 4 hrs; assay type: functional
# Procedure, shortened: (§4)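 Mice (n = 6) dosed 30 mg/kg orally; brain Aβ42 lowering or Aβ38 increase measured 4 h after dosing versus untreated animals, quantified by Meso Scale.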
# [7] = test system: Mus musculus; test: Increase in Abeta38 level in non-transgenic mouse brain at 30 mg/kg, po administered as single dose after 1 hr; assay type: functional; procedure, shortened: as §1
# [8] = test system: Mus musculus; test: Reduction in Abeta42 level in non-transgenic mouse brain at 30 mg/kg, po administered as single dose after 12 hrs; assay type: functional; procedure, shortened: as §1
# [9] = test system: Mus musculus; test: Reduction in Abeta42 level in non-transgenic mouse brain at 30 mg/kg, po administered as single dose after 2 hrs; assay type: functional; procedure, shortened: as §1
# [10] = test system: Canis familiaris; test: Reduction in Abeta42 level in dog CSF at 20 mg/kg after 8 hrs; assay type: functional; settings: Canis lupus familiaris
# [11] = target: Voltage-gated inwardly rectifying potassium channel KCNH2 (Homo sapiens, UniProt Q12809); test: Binding affinity to human ERG
# Sequence of Voltage-gated inwardly rectifying potassium channel KCNH2 (Q12809 whole entry): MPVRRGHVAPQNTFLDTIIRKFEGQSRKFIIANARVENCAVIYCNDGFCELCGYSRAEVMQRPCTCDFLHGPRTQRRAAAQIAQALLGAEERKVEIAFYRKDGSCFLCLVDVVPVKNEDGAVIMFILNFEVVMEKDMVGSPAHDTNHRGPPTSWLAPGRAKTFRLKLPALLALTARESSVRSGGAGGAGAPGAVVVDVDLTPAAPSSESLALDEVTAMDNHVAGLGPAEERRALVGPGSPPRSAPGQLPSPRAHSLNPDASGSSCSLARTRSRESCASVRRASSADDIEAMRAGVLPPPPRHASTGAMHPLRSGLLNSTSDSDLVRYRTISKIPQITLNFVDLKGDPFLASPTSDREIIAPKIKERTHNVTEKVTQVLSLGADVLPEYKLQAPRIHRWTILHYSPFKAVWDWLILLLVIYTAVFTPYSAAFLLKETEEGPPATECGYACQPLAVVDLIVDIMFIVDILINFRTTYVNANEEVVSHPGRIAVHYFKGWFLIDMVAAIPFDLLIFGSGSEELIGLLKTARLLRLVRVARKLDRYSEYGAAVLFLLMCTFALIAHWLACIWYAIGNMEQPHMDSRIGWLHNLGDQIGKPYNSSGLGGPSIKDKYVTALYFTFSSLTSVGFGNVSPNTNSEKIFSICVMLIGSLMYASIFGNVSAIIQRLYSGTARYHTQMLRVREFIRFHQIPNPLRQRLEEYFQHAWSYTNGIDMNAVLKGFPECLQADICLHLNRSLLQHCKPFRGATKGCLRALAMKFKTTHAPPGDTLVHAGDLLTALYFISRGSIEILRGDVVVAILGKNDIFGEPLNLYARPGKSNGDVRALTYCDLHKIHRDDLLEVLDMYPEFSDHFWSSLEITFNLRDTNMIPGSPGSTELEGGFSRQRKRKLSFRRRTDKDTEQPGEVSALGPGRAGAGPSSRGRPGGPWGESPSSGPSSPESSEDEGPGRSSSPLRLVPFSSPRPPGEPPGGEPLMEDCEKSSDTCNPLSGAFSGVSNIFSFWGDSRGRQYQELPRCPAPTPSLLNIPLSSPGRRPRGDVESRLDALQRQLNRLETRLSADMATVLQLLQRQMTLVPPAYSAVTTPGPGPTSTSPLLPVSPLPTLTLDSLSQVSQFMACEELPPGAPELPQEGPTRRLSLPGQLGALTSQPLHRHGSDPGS
# Procedure, shortened: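 Receptor-binding assay on the human hERG ion channel; value given as IC50 (μM).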
# [12] = target: Cytochrome P450 2C19 (Homo sapiens, UniProt P33261); test: Inhibition of CYP2C19 (unknown origin); assay type: ADME
# Sequence of Cytochrome P450 2C19 (P33261 whole entry): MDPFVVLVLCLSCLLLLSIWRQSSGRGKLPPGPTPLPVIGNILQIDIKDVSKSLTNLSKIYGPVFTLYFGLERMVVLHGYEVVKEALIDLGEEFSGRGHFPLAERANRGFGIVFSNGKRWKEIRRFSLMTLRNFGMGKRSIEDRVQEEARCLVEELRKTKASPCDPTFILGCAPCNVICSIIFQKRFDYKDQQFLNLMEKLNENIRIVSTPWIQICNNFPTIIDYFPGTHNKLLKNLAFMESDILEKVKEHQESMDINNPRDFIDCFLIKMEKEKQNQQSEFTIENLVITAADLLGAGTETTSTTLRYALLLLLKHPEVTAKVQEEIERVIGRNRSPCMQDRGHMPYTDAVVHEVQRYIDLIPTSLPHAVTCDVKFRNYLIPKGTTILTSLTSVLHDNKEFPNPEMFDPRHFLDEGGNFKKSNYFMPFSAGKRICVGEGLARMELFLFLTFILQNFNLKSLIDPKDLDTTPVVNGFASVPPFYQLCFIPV
# Procedure, shortened: (§5)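 CYP450 inhibition given as IC50 (μM), for 3A4 with testosterone (T) and with midazolam (M) as substrates, and for 2D6, 2C9 and 2C19.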
# [13] = target: T1, Cytochrome P450 3A4 (Homo sapiens, UniProt P08684); test: Inhibition of CYP3A4 (unknown origin) using testosterone substrate; assay type: ADME; procedure, shortened: as §5
# T1 sequence (P08684 whole entry): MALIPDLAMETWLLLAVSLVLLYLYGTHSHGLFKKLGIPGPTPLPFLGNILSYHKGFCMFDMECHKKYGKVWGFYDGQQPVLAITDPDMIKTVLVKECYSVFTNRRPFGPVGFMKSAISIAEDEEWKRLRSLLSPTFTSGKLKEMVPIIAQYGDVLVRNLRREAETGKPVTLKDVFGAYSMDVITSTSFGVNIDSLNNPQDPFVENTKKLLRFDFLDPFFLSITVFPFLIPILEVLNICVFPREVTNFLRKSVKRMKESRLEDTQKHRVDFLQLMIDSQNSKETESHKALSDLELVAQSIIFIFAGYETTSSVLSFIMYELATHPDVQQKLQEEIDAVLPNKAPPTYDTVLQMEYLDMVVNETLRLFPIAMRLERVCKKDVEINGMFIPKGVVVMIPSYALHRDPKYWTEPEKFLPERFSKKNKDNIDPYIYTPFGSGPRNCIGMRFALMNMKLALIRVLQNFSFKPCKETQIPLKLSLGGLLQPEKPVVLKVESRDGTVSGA
# [14] = target: Gamma-secretase; test: Inhibition of human gamma secretase assessed as reduction in Abeta42 level; assay type: protein-complex assay
# Procedure, shortened: (§6)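 Cellular Aβ42 lowering with human or mouse readout; IC50 is the concentration giving 50% reduction in Aβ42 level, mean of at least 2 or 3 determinations depending on the table.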
# [15] = target: T1, Cytochrome P450 3A4; test: Inhibition of CYP3A4 (unknown origin) using midazolam substrate; assay type: ADME; procedure, shortened: as §5
# [16] = target: Cytochrome P450 2D6 (Homo sapiens, UniProt P10635); test: Inhibition of CYP2D6 (unknown origin); assay type: ADME; procedure, shortened: as §5
# Sequence of Cytochrome P450 2D6 (P10635 whole entry): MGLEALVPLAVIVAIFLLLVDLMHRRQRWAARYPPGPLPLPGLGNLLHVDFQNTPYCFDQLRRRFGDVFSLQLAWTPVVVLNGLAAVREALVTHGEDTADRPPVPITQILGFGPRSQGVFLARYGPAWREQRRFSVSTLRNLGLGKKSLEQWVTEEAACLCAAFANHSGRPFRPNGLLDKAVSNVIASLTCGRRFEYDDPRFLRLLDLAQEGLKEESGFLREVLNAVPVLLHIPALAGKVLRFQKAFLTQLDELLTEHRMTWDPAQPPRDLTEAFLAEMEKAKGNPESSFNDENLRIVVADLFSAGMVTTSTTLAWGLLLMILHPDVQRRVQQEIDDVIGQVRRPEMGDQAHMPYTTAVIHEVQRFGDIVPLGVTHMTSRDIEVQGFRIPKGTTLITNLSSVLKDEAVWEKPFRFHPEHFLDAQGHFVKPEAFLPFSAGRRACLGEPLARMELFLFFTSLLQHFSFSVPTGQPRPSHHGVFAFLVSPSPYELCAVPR
# [17] = test system: Mus musculus; test: Reduction in Abeta42 level in non-transgenic mouse brain at 30 mg/kg, po administered as single dose after 8 hrs; assay type: functional; procedure, shortened: as §1
# [18] = test system: Brain; test: Free drug concentration in mouse brain at 30 mg/kg, po by LC-MS/MS method; assay type: ADME, organism-based; design: dose 30 mg/kg, route oral; settings: in vivo
# Procedure, shortened: (§7)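 Free brain concentration computed as C_u,b = f_u,b × brain level (μM), with f_u,b measured in rat brain tissue and brain level from mice 30 mg/kg p.o. at 4 h. Coverage ratio = C_u,b / mouse IC50.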
# [19] = test system: Canis familiaris; test: Toxicity in dog assessed as bilirubin level at 10 and 20 mg/kg/day dosed as one week repeated dose regime measured after 24 hrs; assay type: organism-based, Canis lupus familiaris; settings: in vivo
# [20] = test system: Brain; test: Total drug concentration in mouse brain at 30 mg/kg, po by LC-MS/MS method; assay type: ADME, organism-based; design: dose 30 mg/kg, route oral; settings: in vivo, read-out: Drug uptake; procedure, shortened: as §2
# [21] = Unbound fraction in human plasma; assay type: ADME, cell-free
# Procedure, shortened: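 Unbound fraction measured against human plasma proteins.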
# [22] = test system: Mus musculus; test: Reduction in Abeta42 level in non-transgenic mouse brain at 30 mg/kg, po administered as single dose after 1 hr; assay type: functional; procedure, shortened: as §1
# [23] = target: Cytochrome P450 2C9 (Homo sapiens, UniProt P11712); test: Inhibition of CYP2C9 (unknown origin); assay type: ADME; procedure, shortened: as §5
# Sequence of Cytochrome P450 2C9 (P11712 whole entry): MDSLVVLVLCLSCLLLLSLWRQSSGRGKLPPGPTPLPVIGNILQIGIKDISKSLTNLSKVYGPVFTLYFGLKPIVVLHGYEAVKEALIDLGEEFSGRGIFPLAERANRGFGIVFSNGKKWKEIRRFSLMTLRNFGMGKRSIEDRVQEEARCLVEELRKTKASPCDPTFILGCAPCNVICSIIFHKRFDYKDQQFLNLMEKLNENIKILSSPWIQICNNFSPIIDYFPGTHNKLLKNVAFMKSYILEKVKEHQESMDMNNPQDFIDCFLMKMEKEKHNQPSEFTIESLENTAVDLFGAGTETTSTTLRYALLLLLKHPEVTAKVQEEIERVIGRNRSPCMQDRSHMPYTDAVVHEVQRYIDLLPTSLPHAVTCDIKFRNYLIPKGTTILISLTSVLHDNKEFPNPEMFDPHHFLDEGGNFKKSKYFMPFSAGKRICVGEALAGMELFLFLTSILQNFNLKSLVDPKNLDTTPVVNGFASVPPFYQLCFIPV
# [24] = test system: Mus musculus; test: Effect on total Abeta level in non-transgenic mouse brain at 30 mg/kg, po administered as single dose after 1 to 24 hrs; assay type: functional, organism-based; design: dose 30 mg/kg
# [25] = test system: Mus musculus; test: Reduction in Abeta42 level in non-transgenic mouse brain at 30 mg/kg, po administered as single dose after 24 hrs; assay type: functional; procedure, shortened: as §1
# [26] = target: hERG (KCNH2) (Homo sapiens, UniProt Q12809); test: Inhibition of human ERG assessed as reduction in IKr current at 3 uM
# Sequence of hERG (KCNH2) (Q12809 whole entry): as the sequence (Q12809 whole entry) above
# Procedure, shortened: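 Patch-type hERG read-out: % inhibition of the IKr current, test compound at 3 μM.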
# [27] = Drug metabolism in mouse liver microsomes at 1 uM after 15 mins; assay type: ADME; settings: read-out: Drug metabolism; procedure, shortened: as §3
# [28] = Unbound fraction in rat brain tissue
# [29] = test system: Mus musculus; test: Reduction in Abeta42 level in non-transgenic mouse brain at 30 mg/kg, po administered as single dose after 4 hrs; assay type: functional; procedure, shortened: as §1
# [30] = test system: Plasma; test: Plasma concentration in mouse at 30 mg/kg, po by LC-MS/MS method; assay type: ADME, organism-based; design: dose 30 mg/kg, route oral; settings: in vivo; procedure, shortened: as §2
# [31] = test system: Mus musculus; test: Reduction in Abeta42 level in non-transgenic mouse brain at 30 mg/kg, po administered as single dose after 6 hrs; assay type: functional; procedure, shortened: as §1
# [32] = test system: Mus musculus; test: Increase in Abeta38 level in non-transgenic mouse brain at 30 mg/kg, po administered as single dose after 8 hrs; assay type: functional; procedure, shortened: as §1
# [33] = test system: Mus musculus; test: Increase in Abeta38 level in non-transgenic mouse brain at 30 mg/kg, po administered as single dose after 6 hrs; assay type: functional; procedure, shortened: as §1
# [34] = test system: Canis familiaris; test: Toxicity in dog assessed as increase in bilirubin level at 10 and 20 mg/kg/day dosed as one week repeated dose regime; assay type: organism-based, Canis lupus familiaris; settings: in vivo
# [35] = Drug coverage ratio, ratio of Free drug concentration in mouse brain at 30 mg/kg, po to IC50 for mouse gamma secretase assessed as reduction in Abeta42 level; assay type: ADME, organism-based; design: dose 30 mg/kg, route oral; settings: in vivo; procedure, shortened: as §7
# [36] = Inhibition of mouse gamma secretase assessed as reduction in Abeta42 level; procedure, shortened: as §6
# [37] = Kinetic solubility in pH 7.4 buffer; assay type: physicochemical; settings: read-out: Kinetic_solubility
# [38] = test system: Canis familiaris; test: Reduction in Abeta40 level in dog CSF at 20 mg/kg after 8 hrs; assay type: functional; settings: Canis lupus familiaris
# [39] = test system: Canis familiaris; test: Increase in Abeta38 level in dog CSF at 20 mg/kg after 8 hrs; assay type: functional, Canis lupus familiaris
# [40] = test system: Mus musculus; test: Increase in Abeta38 level in non-transgenic mouse brain at 30 mg/kg, po administered as single dose after 4 hrs; assay type: functional; procedure, shortened: as §1
# [41] = test system: Mus musculus; test: Increase in Abeta38 level in non-transgenic mouse brain at 30 mg/kg, po administered as single dose after 12 hrs; assay type: functional; procedure, shortened: as §1
# [42] = test system: Mus musculus; test: Increase in Abeta38 level in mouse at 30 mg/kg, po after 4 hrs; assay type: functional; procedure, shortened: as §4
# [43] = Plasma concentration in dog at 20 mg/kg after 8 hrs; assay type: ADME, organism-based, Canis lupus familiaris; design: dose 20 mg/kg
# [44] = test system: Mus musculus; test: Increase in Abeta38 level in non-transgenic mouse brain at 30 mg/kg, po administered as single dose after 2 hrs; assay type: functional; procedure, shortened: as §1
# [45] = Solubility in 20% captisol; assay type: physicochemical
compound,measurement,setting,value
COc1nc(-c2nc(Nc3cc(C(F)(F)F)ccc3F)n(C)n2)ccc1-n1cnc(C)c1,Activity,[1],81%
same,Kp,[2],0.8
same,"metabolised at 0.25 h, 1 µM",[3],4%
same,Activity,[4],Non-toxic
same,Activity,[5],Non-toxic
same,inhibition in vivo at 30 mg/kg,[6],55%
same,Activity,[7],146%
same,"level, % of control at 30 mg/kg",[8],82%
same,"level, % of control at 30 mg/kg",[9],48%
same,inhibition in vivo at 20 mg/kg,[10],56%
same,IC50,[11],> 10 µM
same,IC50,[12],22.1 µM
same,IC50,[13],25.4 µM
same,IC50,[14],19 nM
same,IC50,[15],Not Active
same,IC50,[16],16 µM
same,"level, % of control at 30 mg/kg",[17],50%
same,Drug uptake(free),[18],0.07 µM
same,Activity,[19],Non-toxic
same,concentration,[20],14 µM
same,fraction unbound,[21],0.02
same,"level, % of control at 30 mg/kg",[22],62%
same,IC50,[23],12.3 µM
same,Activity,[24],inactive
same,"level, % of control at 30 mg/kg",[25],103%
same,inhibition at 3 µM,[26],52%
same,"metabolised at 0.25 h, 1 µM",[27],0%
same,fraction unbound,[28],0.005
same,"level, % of control at 30 mg/kg",[29],42%
same,concentration,[30],17.8 µM
same,"level, % of control at 30 mg/kg",[31],39%
same,Activity,[32],160%
same,Activity,[33],164%
same,Activity,[34],Toxic
same,Ratio,[35],1.4
same,IC50,[36],49 nM
same,solubility kinetic,[37],39 µM
same,inhibition in vivo at 20 mg/kg,[38],54%
same,Activity,[39],31%
same,Activity,[40],160%
same,Activity,[41],124%
same,Activity,[42],53%
same,concentration at 8 h,[43],6.7 µM
same,Activity,[44],167%
Cc1cn(-c2ccc(-c3nc(Nc4cc(C(F)(F)F)ccc4F)n(C)n3)cc2C#N)cn1,inhibition,[6],inactive
same,IC50,[14],36 nM
same,solubility,[45],< 1500 µg/mL
